Measurements published in ChEMBL document CHEMBL1140335, “"Reversine" and its 2-substituted adenine derivatives as potent and selective A3 adenosine receptor antagonists” (J Med Chem, 2005).

Legend:
Adenosine receptor A2a [1] = target: T1, Adenosine receptor A2a (Homo sapiens, UniProt P29274); assay: Percent inhibition of […] binding to human adenosine A2A receptor expressed in CHO cells at 10 uM; format: cell-based
Adenosine receptor A3 = target: T2, Adenosine receptor A3 (Homo sapiens, UniProt P0DMS8); assay: biochemical; format: cell-based, CHO
T2 sequence (P0DMS8 whole entry): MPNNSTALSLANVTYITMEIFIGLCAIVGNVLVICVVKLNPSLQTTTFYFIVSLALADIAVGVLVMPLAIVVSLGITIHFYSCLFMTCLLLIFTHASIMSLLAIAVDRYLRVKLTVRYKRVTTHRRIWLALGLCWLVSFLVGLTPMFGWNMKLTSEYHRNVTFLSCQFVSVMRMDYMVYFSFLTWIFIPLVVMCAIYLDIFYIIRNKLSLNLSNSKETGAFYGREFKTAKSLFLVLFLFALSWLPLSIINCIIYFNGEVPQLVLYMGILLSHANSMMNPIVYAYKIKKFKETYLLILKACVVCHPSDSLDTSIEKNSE

[2] = target: T3, Adenosine receptor A1 (Homo sapiens) (UniProt P30542); assay: (§1) Percent inhibition of [3H]DPCPX binding to human adenosine A1 receptor expressed in CHO cells at 10 uM; format: cell-based
T3 sequence (whole entry): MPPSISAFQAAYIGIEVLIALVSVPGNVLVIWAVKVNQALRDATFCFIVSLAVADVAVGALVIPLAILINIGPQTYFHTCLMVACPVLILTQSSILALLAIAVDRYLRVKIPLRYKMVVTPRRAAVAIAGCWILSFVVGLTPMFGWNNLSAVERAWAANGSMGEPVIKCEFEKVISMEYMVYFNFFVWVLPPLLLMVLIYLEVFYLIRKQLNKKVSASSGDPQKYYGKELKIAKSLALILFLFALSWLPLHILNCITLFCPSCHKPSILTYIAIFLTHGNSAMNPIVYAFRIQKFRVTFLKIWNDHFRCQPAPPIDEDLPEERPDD
Summary of the method: (§2)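 Test ligand at a single 10 μM was run against 0.5 nM [3H]DPCPX on membranes (20 μg protein) from CHO cells stably expressing human A1 receptor, in 50 mM Tris-HCl, pH 7.4, for 60 min at 25°C. Nonspecific binding was defined with 10 μM NECA. Filtration was on GF/B, with scintillation counting. Results are percent displacement of radioligand.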

Adenosine receptor A2a [3] = target: T1, Adenosine receptor A2a; assay: Percent inhibition of [3H]-ZM241385 binding to human adenosine A2A receptor expressed in CHO cells at 10 uM
Adenosine receptor A1 [4] = target: T4, Adenosine receptor A1 (Homo sapiens, UniProt P30542); assay: as §1; format: cell-based; summary of the method: as §2
T4 sequence (P30542 whole entry): T3 sequence (whole entry)

Adenosine receptor A2a [5] = target: T1, Adenosine receptor A2a; format: cell-based, CHO
Adenosine receptor A1 [6] = target: T4, Adenosine receptor A1; format: cell-based, CHO
Adenosine receptor A1 [7] = target: T4, Adenosine receptor A1; assay: Percent inhibition of [3H]-DPCPX binding to human adenosine A1 receptor expressed in CHO cells at 10 uM; format: cell-based; summary of the method: as §2
Adenosine receptor A1 [8] = target: T4, Adenosine receptor A1; assay: Binding affinity for human adenosine A1 receptor
Summary of the method: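 Membranes from CHO cells stably expressing human A1 receptor (20 μg protein) were incubated with 0.5 nM [3H]DPCPX in 50 mM Tris-HCl, pH 7.4, for 60 min at 25°C. Nonspecific binding was defined with 10 μM NECA. Bound label was collected by GF/B filtration and counted by scintillation.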

T1 sequence (P29274 whole entry): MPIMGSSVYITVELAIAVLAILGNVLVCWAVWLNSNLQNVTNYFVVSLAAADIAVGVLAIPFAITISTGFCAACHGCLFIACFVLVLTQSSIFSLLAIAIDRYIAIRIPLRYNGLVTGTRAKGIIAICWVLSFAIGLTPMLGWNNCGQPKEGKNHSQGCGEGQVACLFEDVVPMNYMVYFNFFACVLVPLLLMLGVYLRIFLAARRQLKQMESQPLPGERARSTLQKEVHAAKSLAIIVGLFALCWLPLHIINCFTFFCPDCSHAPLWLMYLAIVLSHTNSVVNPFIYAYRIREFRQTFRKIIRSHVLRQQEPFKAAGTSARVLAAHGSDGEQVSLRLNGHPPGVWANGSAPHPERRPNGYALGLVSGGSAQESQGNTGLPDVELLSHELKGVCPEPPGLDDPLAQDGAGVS

SMILES | Ki (Adenosine receptor A3) [nM] | inhibition [2] [%] | inhibition (Adenosine receptor A2a [3]) [%] | further results
CCNc1nc(NC2CCCCC2)c2[nH]cnc2n1 | 1120 | 51 | 42 | 
c1ccc(CNc2nc(NC3CCCCC3)c3[nH]cnc3n2)cc1 | 920 | 42 | 34 | 
c1ccc2cc(Nc3nc(NC4CCCCC4)c4[nH]cnc4n3)ccc2c1 | 2420 |  |  | 
Cn1cnc2c(NC3CCCCCC3)nc(Nc3ccccc3)nc21 | 960 |  |  | Ki (Adenosine receptor A1 [6]): 1940 nM; Ki (Adenosine receptor A2a [5]): 2950 nM
c1ccc(CCNc2nc(NC3CCCCC3)c3[nH]cnc3n2)cc1 | 1460 |  |  | inhibition (Adenosine receptor A2a [1]): 46%; Ki (Adenosine receptor A1 [4]): 3170 nM
Cn1cnc2c(NC3CCCCC3)nc(Nc3ccccc3)nc21 | 70 |  |  | Ki (Adenosine receptor A1 [6]): 1880 nM; Ki (Adenosine receptor A2a [5]): 1200 nM
c1nc2nc(Nc3ccc(N4CCOCC4)cc3)nc(NC3CCCCC3)c2[nH]1 [REVERSINE] | 660 |  |  | Ki (Adenosine receptor A1 [6]): > 10000 nM; Ki (Adenosine receptor A2a [5]): > 10000 nM
CC(C)N(C)c1nc2c(NC3CC4CC3CC4O)ncnc2n1C (configuration not stated) |  |  |  | Ki (Adenosine receptor A1 [8]): 1.7 nM
CN(C)c1ccc(Nc2nc(NC3CCCCC3)c3[nH]cnc3n2)cc1 | 70 |  |  | Ki (Adenosine receptor A1 [6]): 3900 nM; Ki (Adenosine receptor A2a [5]): 6100 nM
c1ccc(Nc2nc(NC3CCCCCC3)c3[nH]cnc3n2)cc1 | 42 |  |  | Ki (Adenosine receptor A1 [6]): 1720 nM; Ki (Adenosine receptor A2a [5]): 4120 nM
c1ccc(Oc2nc(NC3CC4CCC3C4)c3nc[nH]c3n2)cc1 (configuration not stated) | 74 |  | 25 | Ki (Adenosine receptor A1 [6]): 1470 nM

Now from value to molecule, other results behind:

Ki (Adenosine receptor A3) [nM] | inhibition [2] [%] | inhibition (Adenosine receptor A2a [3]) [%] | SMILES | further results
1570 | 16 |  | c1nc2c(NC3CCCCC3)nc(Nc3ccc(N4CCCCC4)cc3)nc2[nH]1 | inhibition (Adenosine receptor A2a [1]): 50%
5400 | 14 | 22 | c1ccc(-c2ccc(Nc3nc4ncnc-4c(NC4CCCCC4)[nH]3)cc2)cc1 | 
51 |  |  | c1ccc(Nc2nc3ncnc-3c(NC3CCCCC3)[nH]2)cc1 | Ki (Adenosine receptor A1 [4]): 2730 nM; Ki (Adenosine receptor A2a [5]): 1700 nM
420 | 6 | 38 | c1nc2nc(Nc3ccc(N4CCOCC4)cc3)[nH]c(NC3CCCCCC3)c-2n1 | 
1810 | 29 | 18 | c1nc2nc(Nc3ccc(N4CCOCC4)cc3)[nH]c(NC3CCC3)c-2n1 | 
1390 | 22 | 20 | c1nc2nc(Nc3ccc(N4CCOCC4)cc3)[nH]c(NC3CCCC3)c-2n1 | 
2770 | 0 | 17 | c1nc2nc(Nc3ccc(N4CCOCC4)cc3)[nH]c(NC3CCCCCCC3)c-2n1 | 
122 |  |  | c1nc2nc(Nc3ccc(N4CCOCC4)cc3)nc(NC3CC4CCC3C4)c2[nH]1 (configuration not stated) | 
340 |  |  | c1ccc(Nc2nc3ncnc-3c(NC3CCCCCCC3)[nH]2)cc1 | Ki (Adenosine receptor A1 [7]): 4.47 µM
 | 39 | 52 | c1ccc2cc(Nc3nc4ncnc-4c(NC4CCCCC4)[nH]3)ccc2c1 | 
1870 | 22 | 25 | c1nc2nc(Nc3ccc(N4CCOCC4)cc3)nc(NC3CC3)c2[nH]1 | 
134 |  |  | c1ccc(Sc2nc3ncnc-3c(NC3CCCCC3)[nH]2)cc1 | 
1530 | 23 | 16 | CCNc1[nH]c(Nc2ccc(N3CCOCC3)cc2)nc2ncnc1-2 | 
